Source: ChEMBL document CHEMBL1125483, “Novel inhibitors of prolyl 4-hydroxylase. 3. Inhibition by the substrate analogue N-oxaloglycine and its derivatives” (J Med Chem, 1992)

Tests used:
[1] = biological target: Prolyl 4-hydroxylase subunit alpha-1 (Rattus norvegicus) (UniProt P54001); test: Compound was evaluated for the inhibition of prolyl 4-hydroxylase at 50 ug/mL
[2] = biological target: Prolyl 4-hydroxylase subunit alpha-1 (Rattus norvegicus) (UniProt P54001); test: Compound was evaluated for the inhibition of prolyl 4-hydroxylase at 100 ug/mL
[3] = biological target: T1, Prolyl 4-hydroxylase subunit alpha-1 (Rattus norvegicus, UniProt P54001); test: (§1) Compound was evaluated for the inhibition of prolyl 4-hydroxylase
Method in brief: (§2)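 Prolyl 4-hydroxylase activity was measured with an indirect assay that follows the conversion of labelled 2-ketoglutarate cosubstrate into labelled succinate. Each point was run in duplicate. IC50 was obtained by interpolation from six-point dose-response curves.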

[4] = biological target: T1, Prolyl 4-hydroxylase subunit alpha-1; test: Compound was evaluated for the inhibition of prolyl 4-hydroxylase
[5] = biological target: Prolyl 4-hydroxylase subunit alpha-1 (Rattus norvegicus) (UniProt P54001); test: Compound was evaluated for the inhibition of prolyl 4-hydroxylase at 100 ug/mL
[6] = biological target: T1, Prolyl 4-hydroxylase subunit alpha-1; test: Inhibitory activity against prolyl 4-hydroxylase
Method in brief: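 Indirect radiometric assay: conversion of labelled cofactor 2-ketoglutarate into labelled succinate measured. Each point in duplicate; IC50 interpolated from six-point dose-response curves.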

[7] = biological target: Prolyl 4-hydroxylase subunit alpha-1 (Rattus norvegicus) (UniProt P54001); test: as §1; details: concentration not given here; method in brief: as §2

Sequence of Prolyl 4-hydroxylase subunit alpha-1 (Rattus norvegicus) (P54001 whole entry): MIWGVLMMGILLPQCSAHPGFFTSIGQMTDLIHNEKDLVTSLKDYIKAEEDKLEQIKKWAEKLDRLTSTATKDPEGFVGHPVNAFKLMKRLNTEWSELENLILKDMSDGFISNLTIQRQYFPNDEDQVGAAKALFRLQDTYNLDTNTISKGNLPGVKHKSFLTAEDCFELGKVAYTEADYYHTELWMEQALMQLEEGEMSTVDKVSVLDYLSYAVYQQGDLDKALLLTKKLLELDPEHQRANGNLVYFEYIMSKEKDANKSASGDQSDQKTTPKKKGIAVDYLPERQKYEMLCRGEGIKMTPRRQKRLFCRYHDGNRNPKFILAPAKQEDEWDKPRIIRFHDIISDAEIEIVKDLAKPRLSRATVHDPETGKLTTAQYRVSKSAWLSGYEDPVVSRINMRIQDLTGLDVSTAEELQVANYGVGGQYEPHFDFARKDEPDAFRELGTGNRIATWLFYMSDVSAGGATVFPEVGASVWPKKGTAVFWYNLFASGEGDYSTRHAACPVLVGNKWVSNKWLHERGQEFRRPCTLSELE
T1 sequence (P54001 whole entry): as above

Row | Structure (SMILES) | inhibition [1] [%] | IC50 [3] [µM] | also measured
1 | O=C(CNC(=O)C(=O)O)NS(=O)(=O)c1ccccc1 | 34 |  | 
2 | CN(CC(=O)O)C(=O)C(=O)O | 10 |  | 
3 | CSCCC(NC(=O)C(=O)O)C(=O)O (stereo not drawn) |  |  | inhibition [2]: 9%
4 | CS(=O)(=O)NC(=O)CNC(=O)C(=O)O |  | 414 | 
5 | O=C(O)C(=O)NC(Cc1ccccc1)C(=O)O (stereo not drawn) | 18 |  | 
6 | C[C@@H](NC(=O)C(=O)O)C(=O)O |  |  | IC50 [4]: 621 µM
7 | O=C(O)C(=O)Nc1ccc(C(=O)O)cc1 |  |  | inhibition [5]: 9%
8 | O=C(O)c1ccc(C(=O)O)nc1 [PYRIDINE-2,5-DICARBOXYLIC ACID] |  | 5.18 | Ki [6]: 0.8 µM
9 | O=C(O)CCNC(=O)C(=O)O |  |  | inhibition [7]: 24%
10 | CC(C)(NC(=O)C(=O)O)C(=O)O | 26 |  | 
11 | CCOc1ccc(NC(=O)CNC(=O)C(=O)O)cc1 | 16 |  | 
12 | O=C(O)CNC(=O)C(=O)O [N-OXALYLGLYCINE] |  | 2.89 | Ki [3]: 0.54 µM
13 | O=C(O)C(=O)N1CCCC1C(=O)O (stereo not drawn) | 10 |  | 

Second part, led by results:

Row | inhibition [1] [%] | IC50 [3] [µM] | Structure (SMILES) | also measured
14 |  | 90.7 | CC(NC(=O)C(=O)O)C(=O)O (stereo not drawn) | 
15 |  | 38.2 | C[C@H](NC(=O)C(=O)O)C(=O)O | 
16 | 16 |  | CC(C)CC(NC(=O)C(=O)O)C(=O)O (stereo not drawn) | 
